# Active and inactive are the calls of the source. The calls are words filed in the database; no cut-off is given here.
# Experiments:
# A549 [1] = test: Cytotoxicity against human A549 cells assessed as reduction in cell viability incubated for 72 hrs by MTT assay; type: functional, cell-based; conditions: A549, 72 h
# Method in brief: (§1)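 In the MTT assay, logarithmic-phase cells were seeded at about 5 × 10⁴ cells/mL and preincubated 12 h. Cells were then exposed for 72 h at 37 °C under normoxia (20% O₂, 5% CO₂) to seven final concentrations, 1.25–80 μmol/L, diluted from DMSO stock. MTT (5 mg/mL) was added for 4 h, formazan was dissolved in DMSO, and absorbance was read at 570/630 nm. IC50 was calculated by the Bliss method; values are mean ± SD of three independent runs in duplicate.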
# A2780 [2] = test: Induction of apoptosis in human A2780 cells assessed as viable cells at 0.5 uM incubated for 72 hrs by annexin-V-FITC and PI staining based flow cytometry analysis (reference value: 91.95 %); type: functional; conditions: read-out: Activity
# A2780 [3] = test: Induction of apoptosis in human A2780 cells assessed as necrotic cells at 0.5 uM incubated for 72 hrs by annexin-V-FITC and PI staining based flow cytometry analysis (reference value: 0.98 %); type: functional
# A549 [4] = test: Potency index, ratio of IC50 of GEM to IC50 of compound for cytotoxicity against human A549 cells assessed as reduction in cell viability incubated for 72 hrs by MTT assay; type: functional
# Method in brief: (§2)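 The fold value is the IC50 of gemcitabine divided by the compound's IC50. Both IC50s come from 72 h normoxic MTT assays (1.25–80 μmol/L, Bliss method, three independent runs).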
# A2780 [5] = test: Antitumor activity against human A2780 cells xenografted in BALB/c mouse assessed as reduction in tumor volume at 271 mg/kg, iv administered for 28 days and measured on day 28 relative to control; type: functional; parameters: scale not given: the % may be the effect or the level left; conditions: time 28 day
# Method in brief: (§3)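 Female BALB/c nude mice, 5 weeks old, were implanted subcutaneously in the right armpit with 10⁷ A2780 cells in 0.1 mL PBS. At 100–150 mm³ (day 19) mice were randomized (5/group) and dosed by tail-vein injection once weekly for 4 weeks. GEM-5 was given in DMF:Tween 80:5% dextrose (10:2:88); vehicle controls received 5% dextrose. Volume was measured by caliper (V = AB²/2) every 3 days. Tumors were weighed after sacrifice, giving the tumor inhibitory rate.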
# A2780 [6] = test: Upregulation of p53 in human A2780 cells at 0.1 to 1 uM incubated for 24 hrs in hypoxia condition by Western blot analysis; type: functional, cell-based; conditions: dose 0.1-1 µM
# Method in brief: (§4)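 A2780 cells were treated at the indicated concentrations for 24 h under hypoxia. They were lysed in Tris-Cl pH 6.8 buffer with SDS, glycerol, β-mercaptoethanol, PMSF and aprotinin, then centrifuged at 13000 rpm for 20 min at 4 °C. Proteins were resolved by SDS-PAGE and transferred to PVDF. Blots were probed for HIF-1α, p53 and GAPDH, with secondary antibody at 1:2000 for 1 h, and detected by chemiluminescence.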
# L02 [7] = test: Cytotoxicity against human L02 cells assessed as reduction in cell viability incubated for 72 hrs by MTT assay; type: cell-based; conditions: L02, 72 h; method in brief: as §1
# A2780 [8] = test: Induction of apoptosis in human A2780 cells assessed as necrotic cells at 0.5 uM incubated for 72 hrs in hypoxic condition by annexin-V-FITC and PI staining based flow cytometry analysis (reference value: 3.04 %); type: functional
# A2780 [9] = test: Antitumor activity against human A2780 cells xenografted in BALB/c mouse assessed as reduction in tumor hypoxia at 271 mg/kg, iv administered for 28 days and measured on day 28 by DAPI staining based confocal microscopic analysis; type: functional, organism-based; conditions: time 28.0 day
# Method in brief: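 Tumor sections from the weekly i.v.-dosed A2780 xenograft mice were stained for hypoxia with the pimonidazole kit. This used FITC anti-pimonidazole antibody (1:100) plus HRP rabbit anti-FITC secondary (1:100), with DAPI for nuclei. Green hypoxic areas were imaged by confocal microscopy. Three independent experiments were run.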
# A549 [10] = test: Cytotoxicity against human A549 cells assessed as reduction in cell viability incubated for 72 hrs in hypoxic condition by MTT assay; type: functional, cell-based; conditions: A549, 72 h
# Method in brief: (§5)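 For the hypoxic MTT assay, cells were seeded at about 5 × 10⁴ cells/mL and preincubated 12 h under hypoxia (1% O₂, 5% CO₂, 94% N₂). They were then treated for 72 h at 37 °C with final concentrations of 1.25–80 μmol/L. MTT was added for 4 h and absorbance read at 570/630 nm. IC50 was obtained by the Bliss method; tests were repeated three times.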
# A2780 [11] = test: Cytotoxicity against human A2780 cells assessed as reduction in cell viability incubated for 72 hrs in hypoxic condition by MTT assay; type: functional, cell-based; conditions: A2780, 72 h; method in brief: as §5
# A2780 [12] = test: Induction of apoptosis in human A2780 cells assessed as late apoptotic cells at 0.5 uM incubated for 72 hrs in hypoxic condition by annexin-V-FITC and PI staining based flow cytometry analysis (reference value: 6.17 %); type: functional
# A2780 [13] = test: Induction of cell cycle arrest in human A2780 cells assessed as G2/M phase at 0.5 uM incubated for 24 hrs in hypoxic condition by PI staining based flow cytometry analysis (reference value: 8.38 %)
# [14] = Toxicity in BALB/c mouse xenografted with human A2780 cells assessed as effect on body weight at 125 mg/kg, iv administered for 28 days and measured on day 28; type: organism-based; conditions: in vivo, 672 h, time 28 day
# Method in brief: (§6)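 The A2780 subcutaneous xenograft was set up in female BALB/c nude mice. Weekly i.v. tail-vein dosing ran for 4 weeks, starting at 100–150 mm³ tumor size (5 mice/group), with DMF:Tween 80:5% dextrose (10:2:88) as the formulation and a 5% dextrose vehicle control. Body weight was recorded every three days over 28 days.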
# A2780 [15] = test: Antitumor activity against human A2780 cells xenografted in BALB/c mouse assessed as reduction in tumor volume at 125 mg/kg, iv administered for 28 days and measured on day 28 relative to control; type: functional; parameters: scale not given: the % may be the effect or the level left; conditions: time 28 day; method in brief: as §3
# MCF7 [16] = test: Potency index, ratio of IC50 of GEM to IC50 of compound for cytotoxicity against human MCF7 cells assessed as reduction in cell viability incubated for 72 hrs by MTT assay; type: functional; method in brief: as §2
# A2780 [17] = test: Induction of cell cycle arrest in human A2780 cells assessed as G1 phase at 0.5 uM incubated for 24 hrs by PI staining based flow cytometry analysis (reference value: 75.23 %)
# A2780 [18] = test: Antitumor activity against human A2780 cells xenografted in BALB/c mouse assessed as reduction in tumor growth at 271 mg/kg, iv administered for 28 days and measured on day 28 relative to control; type: functional; conditions: 672 h, time 28 day, read-out: TGI; method in brief: as §3
# A2780 [19] = test: Downregulation of HIF-1alpha in human A2780 cells incubated for 24 hrs in hypoxia condition by Western blot analysis; type: functional, cell-based; conditions: dose 0.1-1 µM; method in brief: as §4
# A2780 [20] = test: Antitumor activity against human A2780 cells xenografted in BALB/c mouse assessed as reduction in tumor growth at 125 mg/kg, iv administered for 28 days and measured on day 28 relative to control; type: functional; conditions: 672 h, time 28 day, read-out: TGI; method in brief: as §3
# A2780 [21] = test: Induction of cell cycle arrest in human A2780 cells assessed as G1 phase at 0.5 uM incubated for 24 hrs in hypoxic condition by PI staining based flow cytometry analysis (reference value: 56.83 %)
# A2780 [22] = test: Induction of apoptosis in human A2780 cells assessed as early apoptotic cells at 0.5 uM incubated for 72 hrs by annexin-V-FITC and PI staining based flow cytometry analysis (reference value: 5.35 %); type: functional
# L02 [23] = test: Cytotoxicity against human L02 cells assessed as reduction in cell viability incubated for 72 hrs in hypoxic condition by MTT assay; type: cell-based; conditions: L02, 72 h
# MCF7 [24] = test: Cytotoxicity against human MCF7 cells assessed as reduction in cell viability incubated for 72 hrs by MTT assay; type: functional, cell-based; conditions: MCF7, 72 h; method in brief: as §1
# [25] = Toxicity in BALB/c mouse xenografted with human A2780 cells assessed as effect on body weight at 271 mg/kg, iv administered for 28 days and measured on day 28; type: organism-based; conditions: in vivo, 672 h, time 28 day; method in brief: as §6
# A2780 [26] = test: Induction of cell cycle arrest in human A2780 cells assessed as S phase at 0.5 uM incubated for 24 hrs in hypoxic condition by PI staining based flow cytometry analysis (reference value: 34.79 %)
# A2780 [27] = test: Induction of cell cycle arrest in human A2780 cells assessed as S phase at 0.5 uM incubated for 24 hrs by PI staining based flow cytometry analysis (reference value: 20.11 %)
# A2780 [28] = test: Cytotoxicity against human A2780 cells assessed as reduction in cell viability incubated for 72 hrs by MTT assay; type: functional, cell-based; conditions: A2780, 72 h; method in brief: as §1
# A2780 [29] = test: Induction of cell cycle arrest in human A2780 cells assessed as G2/M phase at 0.5 uM incubated for 24 hrs by PI staining based flow cytometry analysis (reference value: 4.66 %)
# A2780 [30] = test: Induction of apoptosis in human A2780 cells assessed as late apoptotic cells at 0.5 uM incubated for 72 hrs by annexin-V-FITC and PI staining based flow cytometry analysis (reference value: 1.71 %); type: functional
# A2780 [31] = test: Induction of apoptosis in human A2780 cells assessed as viable cells at 0.5 uM incubated for 72 hrs in hypoxic condition by annexin-V-FITC and PI staining based flow cytometry analysis (reference value: 81.05 %); type: functional; conditions: read-out: Activity
# A2780 [32] = test: Potency index, ratio of IC50 of GEM to IC50 of compound for cytotoxicity against human A2780 cells assessed as reduction in cell viability incubated for 72 hrs by MTT assay; type: functional; method in brief: as §2
# A2780 [33] = test: Induction of apoptosis in human A2780 cells assessed as early apoptotic cells at 0.5 uM incubated for 72 hrs in hypoxic condition by annexin-V-FITC and PI staining based flow cytometry analysis (reference value: 9.74 %); type: functional
# [34] = (§7) Downregulation of HIF-1alpha in human A2780 cells at 1 uM incubated for 24 hrs in hypoxia condition by Western blot analysis relative to control; type: functional; method in brief: as §4
# A2780 [35] = test: as §7; type: functional; method in brief: as §4
SMILES,IC50 (A549 [1]),viability at 0.5 µM (A2780 [2]),Activity (A2780 [3]),Activity (A2780 [6]),IC50 (L02 [7]),Activity (A2780 [8]),IC50 (A549 [10]),IC50 (A2780 [11]),Activity (A2780 [12]),Activity (A2780 [13]),Activity [14],Activity (A2780 [15]),Activity (A2780 [17]),inhibition in vivo at 125 mg/kg (A2780 [20]),Activity (A2780 [21]),Activity (A2780 [22]),IC50 (L02 [23]),IC50 (MCF7 [24]),Activity (A2780 [26]),IC50 (A2780 [28]),further results
Nc1ccn([C@@H]2O[C@H](COC(=O)CCC(=O)OCc3ccc(-c4nn(Cc5ccccc5)c5ccccc45)o3)[C@@H](O)C2(F)F)c(=O)n1,0.37 µM,35.2%,12.08%,Dose-Dependent Effect,4.43 µM,1.13%,3.03 µM,0.03 µM,32.41%,7.99%,Non-Toxic,46.09%,17.74%,55.1%,19.37%,3.85%,3.04 µM,2.6 µM,72.64%,0.13 µM,Ratio IC50 (A549 [4]): 6.2; Activity (A2780 [5]): 36.61%; Activity (A2780 [9]): Active; Ratio IC50 (MCF7 [16]): 2.4; inhibition in vivo at 271 mg/kg (A2780 [18]): 64.6%; Activity (A2780 [19]): Dose-Dependent Effect; Activity [25]: Non-Toxic; Activity (A2780 [27]): 63.02%; Activity (A2780 [29]): 19.24%; Activity (A2780 [30]): 48.82%; viability at 0.5 µM (A2780 [31]): 18%; Ratio IC50 (A2780 [32]): 9.6; Activity (A2780 [33]): 48.48%
OCc1ccc(-c2nn(Cc3ccccc3)c3ccccc23)o1,> 80 µM,,,inactive,> 80 µM,,25.6 µM,20.4 µM,,,,,,,,,26.6 µM,> 80 µM,,> 80 µM,Activity [34]: 50%
Cl.Nc1ccn([C@@H]2O[C@H](CO)[C@@H](O)C2(F)F)c(=O)n1 [GEMCITABINE HYDROCHLORIDE],2.31 µM,51.6%,8.98%,Dose-Dependent Effect,11.9 µM,2.44%,14.7 µM,1.38 µM,19.51%,2.7%,Non-Toxic,29.37%,42.51%,69.7%,37.21%,5.02%,4.51 µM,6.35 µM,60.08%,1.25 µM,Activity (A2780 [35]): inactive; Activity (A2780 [27]): 51.54%; Activity (A2780 [29]): 5.95%; Activity (A2780 [30]): 34.42%; viability at 0.5 µM (A2780 [31]): 53%; Activity (A2780 [33]): 25%

# From ChEMBL document CHEMBL4834447, “A gemcitabine-based conjugate with enhanced antitumor efficacy by suppressing HIF-1α expression under hypoxia” (Bioorg Med Chem, 2021)
